Measurements from ChEMBL document CHEMBL3751704, “Diarylthiophenes as inhibitors of the pore-forming protein perforin” (Bioorg Med Chem Lett, 2016).
Calls of active or inactive are those of the source. The rule behind the calls is not given here.

Molecular target: T1, Perforin-1 (Homo sapiens) (UniProt P14222)
T1 sequence (whole entry): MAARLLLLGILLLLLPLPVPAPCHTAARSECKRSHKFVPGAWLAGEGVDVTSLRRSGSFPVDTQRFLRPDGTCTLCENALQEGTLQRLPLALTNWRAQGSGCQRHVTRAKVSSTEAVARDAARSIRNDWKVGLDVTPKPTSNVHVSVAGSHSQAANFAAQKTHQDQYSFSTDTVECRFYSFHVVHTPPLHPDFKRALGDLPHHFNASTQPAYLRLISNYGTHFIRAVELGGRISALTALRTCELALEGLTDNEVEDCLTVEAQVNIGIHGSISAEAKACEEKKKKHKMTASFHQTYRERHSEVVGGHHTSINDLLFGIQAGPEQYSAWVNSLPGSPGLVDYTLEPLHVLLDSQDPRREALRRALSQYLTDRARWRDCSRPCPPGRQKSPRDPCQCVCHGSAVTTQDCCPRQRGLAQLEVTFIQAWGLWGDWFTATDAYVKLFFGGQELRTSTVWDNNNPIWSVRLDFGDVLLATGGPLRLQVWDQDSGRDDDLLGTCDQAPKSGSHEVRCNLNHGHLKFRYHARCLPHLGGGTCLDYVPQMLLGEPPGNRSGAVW
Assay: Inhibition of perforin released from human KHYG-1 NK cells assessed as inhibition of perforin mediated lysis of human K562 cells at 20 uM by measuring 51Cr release incubated for 20 mins by gamma counting analysis relative to control
Assay type: cell-based
Conditions: in the assay text read “incubated for 30 mins” for “incubated for 20 mins”
Method in brief: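 KHYG-1 human NK effector cells preincubated with inhibitor (20 μM) in medium for 30 min at room temperature. 51Cr-labelled K562 leukaemia target cells then added and incubated 4 h at 37 °C. Lysis read as 51Cr release. Percent inhibition calculated against untreated control.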

inhibition: inactive
SMILES: CS(=O)(=O)Nc1ccc(-c2ccc(-c3ccc4c(c3)COC4=O)s2)cc1
